For experiment [1], the species on record is Rattus norvegicus. The experiment is described as follows: Selectivity ratio of Ki for sigma 2 receptor in rat liver membranes to Ki for sigma 1 receptor in rat liver membranes. Format: cell membranes. The following applies: Membrane.
Experiment [2] deals with Sigma non-opioid intracellular receptor 1 (Rattus norvegicus, UniProt Q9R0C9). The experiment is described as follows: Displacement of [3H](+)-pentazocine from sigma 1 receptor in rat liver membranes. Format: cell membranes, Membrane. In outline:
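Rat liver membranes in a 96-well high-throughput format. Sigma-1 sites labeled with 5 nM [3H](+)-pentazocine. Nonspecific binding defined with 10 μM haloperidol. Ki values derived from displacement.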
Background: Loss of bound radioactivity is the signal in a displacement assay; it reports binding, not function.

Experiment [3] in a line: Displacement of [3H]DTG from sigma 2 receptor in rat liver membranes. Format: cell membranes, Membrane. The method in brief: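 Rat liver membranes in a 96-well high-throughput format. Sigma-2 sites labeled with 5 nM [3H]DTG, with 300 nM (+)-pentazocine present to mask sigma-1. Nonspecific binding defined with 10 μM haloperidol. Ki values derived from displacement.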
The nature of experiment [4]: Binding affinity to sigma 2 receptor in guinea pig brain membranes. Type of experiment: cell membranes, Cavia porcellus, Membrane.
The species entered for experiment [5] is Cavia porcellus. Nature of the experiment: Selectivity ratio of Ki for sigma 2 receptor in guinea pig brain membranes to Ki for sigma 1 receptor in guinea pig brain membranes. Type of experiment: cell membranes.

Chain of Sigma non-opioid intracellular receptor 1 (Q9R0C9 whole entry): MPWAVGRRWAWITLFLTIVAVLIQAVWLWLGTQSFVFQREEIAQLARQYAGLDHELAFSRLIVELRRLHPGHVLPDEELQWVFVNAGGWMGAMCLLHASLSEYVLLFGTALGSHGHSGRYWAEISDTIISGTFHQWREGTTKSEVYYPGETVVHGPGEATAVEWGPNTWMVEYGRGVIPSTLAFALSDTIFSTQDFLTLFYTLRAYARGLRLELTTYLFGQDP

As usually defined, the Ki is the dissociation constant of the complex between target and ligand, obtained from inhibition or displacement. A higher Ki goes with lower affinity. Consider `CCCC(=O)c1ccc2c(c1)sc(=O)n2CCCCN1CCCCCC1`, for which the Ratio Ki in experiment [1] is 4.5. The inhibitory constant (Ki) in experiment [2] came out at 4.8 nM; in experiment [3], 21.6 nM.
`CCCc1ccc2c(c1)sc(=O)n2CCCCCCN1CCCCCC1`: in experiment [1], the Ratio Ki came out at 0.4. Moreover, the inhibition constant (Ki) amounted to 6.3 nM in experiment [2] and 2.3 nM in experiment [3].
The like results for `O=c1sc2ccccc2n1CCCCCCN1CCCCCC1` were, in that order, 0.3, 7.5 nM and 2.4 nM.
For the compound `O=c1sc2ccccc2n1CCN1CCCC1`, the Ratio Ki in experiment [1] was 14. Besides, the Ki in experiment [2] came out at 578 nM; in experiment [3], 8260 nM.
Take `O=c1sc2ccccc2n1CCCCN1CCCCCC1`: the Ratio Ki in experiment [1] came to 31. Moreover, the results for the Ki in experiment [2] and in experiment [3] were 3.2 nM and 101 nM, respectively.
In the same order, the values of `CCCCc1ccc2c(c1)sc(=O)n2CCCN1CCCCCC1` are 7, 2.2 nM and 15.3 nM.
Turning to `O=c1sc2cc(CCCF)ccc2n1CCN1CCCCCC1`, the Ratio Ki in experiment [1] was determined as 486.
With `CCC(=O)c1ccc2c(c1)sc(=O)n2CCCCCN1CCCCCC1`, the Ratio Ki in experiment [1] turned out to be 0.7. Moreover, the Ki in experiment [2] came out at 12.2 nM; in experiment [3] it was 8.3 nM.
In the same order, the values of `O=c1sc2ccccc2n1CCN1CCCCCCC1` are 74, 9.7 nM and 716 nM.
In the same order, the values of `CCC(=O)c1ccc2c(c1)sc(=O)n2CCCN1CCCCCC1` are 83, 3.7 nM and 305 nM.
`CCCCc1ccc2c(c1)sc(=O)n2CCCCN1CCCCCC1`: the Ratio Ki in experiment [1] amounted to 2.4. Also, the Ki in experiment [2] worked out at 1.9 nM; in experiment [3], 4.4 nM.
For `CCCc1ccc2c(c1)sc(=O)n2CCCCCN1CCCCCC1`, the Ratio Ki in experiment [1] was determined as 0.3. In addition, the values for the Ki in experiment [2] and in experiment [3] were 4.6 nM and 1.6 nM, respectively.
On to `CCC(=O)c1ccc2c(c1)sc(=O)n2CCCCCCN1CCCCCC1`, for which the Ratio Ki in experiment [1] worked out at 0.1. Also, the Ki in experiment [2] stood at 10.4 nM; in experiment [3], 1.1 nM.
For `CCC(=O)c1ccc2c(c1)sc(=O)n2CCN1CCCC1`, in experiment [1], the Ratio Ki was 41. For the same compound, the values for the inhibitory constant (Ki) in experiment [2] and in experiment [3] were 116 nM and 4790 nM, respectively.
The like results for `CCC(=O)c1ccc2c(c1)sc(=O)n2CCN1CCCCCC1` were, in that order, 484, 4.5 nM and 2180 nM.
In the same order, the values of `CCC(=O)c1ccc2c(c1)sc(=O)n2CCCCN1CCCCCC1` are 3, 10.3 nM and 30.3 nM.
In the same order, the values of `O=c1sc2ccccc2n1CCCN1CCCCCC1` are 43, 4.1 nM and 177 nM.
On to `CCCc1ccc2c(c1)sc(=O)n2CCCN1CCCCCC1`, for which, in experiment [1], the Ratio Ki came out at 13. The values for the Ki in experiment [2] and in experiment [3] were 1.4 nM and 17.2 nM, respectively.
In the same order, the values of `CCCC(=O)c1ccc2c(c1)sc(=O)n2CCCN1CCCCCC1` are 39, 2.6 nM and 104 nM.
In the same order, the values of `CCCCc1ccc2c(c1)sc(=O)n2CCCCCCN1CCCCCC1` are 0.3, 12 nM and 4.1 nM.
In the case of `CCCc1ccc2c(c1)sc(=O)n2CCN1CCCCCC1`, the figures for the Ki in experiment [4], in experiment [2] and in experiment [3] were above 1000 nM, 1.6 nM and 270 nM, respectively. The figures for the Ratio Ki in experiment [1] and in experiment [5] were 169 and above 1000, respectively.
Consider `CCCC(=O)c1ccc2c(c1)sc(=O)n2CCCCCCN1CCCCCC1`, for which the Ratio Ki in experiment [1] is 0.2. Besides, the Ki in experiment [2] came out at 10.8 nM; in experiment [3] it was 2.3 nM.
On to `CCCc1ccc2c(c1)sc(=O)n2CCCCN1CCCCCC1`, for which the Ratio Ki in experiment [1] is 0.7. In addition, the Ki in experiment [2] amounted to 6.1 nM; in experiment [3], 4.3 nM.
For the compound `CCCC(=O)c1ccc2c(c1)sc(=O)n2CCCCCN1CCCCCC1`, in experiment [1], the Ratio Ki amounted to 0.4. Besides, the Ki in experiment [2] stood at 16.3 nM; in experiment [3], 5.7 nM.
For `O=c1sc2ccccc2n1CCCCCN1CCCCCC1`, the Ratio Ki in experiment [1] came out at 0.4. Moreover, the Ki in experiment [2] stood at 7 nM; in experiment [3], 2.5 nM.

Values taken from ChEMBL document CHEMBL2413075, “Structure activity relationship study of benzo[d]thiazol-2(3H)one based σ receptor ligands” (Bioorg Med Chem Lett, 2013).
